Assay outcomes as filed in PubChem BioAssay.
Hits are enriched below; roughly 1.8% of the tested compounds scored in any of these assays.
Runt-SMMHC FRET: blocks binding of human RUNX1 Runt domain to CBFb-SMMHC; AID 1434; inhibition, % at 20 µM; Cerulean-Runt/Venus-CBFb-SMMHC FRET ratio 530/480, 1 h; hit rate 0.74% among 220,000;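 active means mean inhibition across duplicate retests at 20 µM reaching about 50%, limit read from the data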;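 further: 0% = DMSO wells and 100% = wells with excess untagged CBFb-SMMHC; inhibitors lower the FRET ratio by blocking Runt binding to CBFb-SMMHC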
Rce1 inhib: inhibitors of yeast Ras-converting enzyme. hit rate 0.27% among 290,000. calls only. Q03530. yeast membranes, quenched prenylated peptide cleavage fluorescence;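 active means fall in fluorescence gain of 50% or more versus controls, with final raw signal at or below 3038400; inconclusive means same 50% fall but final raw signal above 3038400; inactive means fall in fluorescence gain under 50%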;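 further: plate controls were neutral control wells for no effect and wells lacking membranes for full effect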
Target sequence (Q03530 whole entry, looked up): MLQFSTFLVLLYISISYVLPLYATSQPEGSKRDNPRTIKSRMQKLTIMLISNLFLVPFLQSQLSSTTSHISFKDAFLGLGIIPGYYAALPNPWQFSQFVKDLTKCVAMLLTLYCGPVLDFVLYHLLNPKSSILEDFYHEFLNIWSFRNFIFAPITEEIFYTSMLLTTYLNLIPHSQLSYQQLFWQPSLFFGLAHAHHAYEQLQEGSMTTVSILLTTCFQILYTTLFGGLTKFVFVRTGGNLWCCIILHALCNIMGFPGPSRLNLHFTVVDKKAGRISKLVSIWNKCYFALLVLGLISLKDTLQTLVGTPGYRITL
Platelet DG rel: platelet dense granule release activity. human platelet-rich plasma, SFLLRN dense granule ATP release, luminescence. hit rate 0.22% among 300,000. inhibition, %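 (compounds screened at 7.5 µM in platelet-rich plasma)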. AID 1663;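 active means mean replicate score, as percent of positive control, at or above 50; inconclusive means mean below 50 but at least one replicate at or above 50; inactive means mean and every replicate below 50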
RanGTP-Imp inh: inhibitors of RanGTP-importin-beta interaction, primary screen, biochemical, FRET, CFP-Ran, YFP-importin-beta, homogeneous; cell-free CFP-Ran/YFP-importin-beta FRET ratio; inhibition, % (concentration not given with the values); hit rate 1.1% among 300,000;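 active means more than half of the replicate wells show a fall in the fluorescence ratio signal beyond about 16%, limit read from the data, passing the limit was not always enough; inconclusive means exactly half of the replicate wells pass the set limit; inactive means fewer than half of replicates pass the limit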;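 further: 0% = DMSO wells and 100% = Ran loaded with GDP instead of GTP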
Runt-CBFb FRET: Runt domain-CBFb interaction inhibition; Q01196+Q13951; Cerulean-Runt/Venus-CBFb FRET ratio 530/480, 1 h; inhibition, % at 20 µM; hit rate 0.46% among 220,000; AID 1496;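 active means inhibition over about 50% at 20 µM in the single-dose screen, limit read from the data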;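 further: 0% = DMSO wells and 100% = excess unlabeled CBFb competitor control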
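Schedule: protein complex preformed 1 h, compound exposure 1 h, room temperature, dark; test system: Cerulean-labeled Runt domain protein; amount: 100 nM per protein; buffer or medium: Tris 50 mM pH 7.5, KCl, K2SO4, 0.01% BSA; read-out: loss of energy transfer signal; detection: FRET fluorescence; controls: 5 µM unlabeled CBFb as full-inhibition high control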
YIC FRET counter: counter-screen: alters YIC FRET probe signal; IC50, µM; shares compounds with RanGTP-Imp inh; hit rate 40% among 1,000; Purified YIC probe, intramolecular FRET ratio YFP/CFP;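 active means fitted half-maximal inhibitory concentration no more than tenfold above the top dose tested; inconclusive means flat fit with 30 to 70% activity, or poor fit; inactive means half-maximal concentration beyond tenfold above the top dose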
* hit, by the source's call; i = inactive; ? = inconclusive; . = no result given; + = active, no number.

SMILES	Runt-SMMHC FRET	Rce1 inhib	Platelet DG rel	RanGTP-Imp inh	Runt-CBFb FRET	YIC FRET counter
CCCc1noc(-c2cccc([N+](=O)[O-])c2)n1	2	i	0	24*	0	>50
CCOc1ccccc1NC(=O)CCNC(=O)c1ccc(Cl)cc1	0	i	.	.	0	.
Cc1ccc(S(=O)(=O)CC(=O)N(CCCN(C)C)c2nc3ccc(C)cc3s2)cc1	.	i	-7	21*	.	>50
CCCCNC(=S)Nc1ccc(OC)nc1	-8	i	-11	0	-3	.
CCc1ccccc1N(CC(=O)NCc1ccco1)C(=O)CCC(=O)Nc1nccs1	.	i	-2	22*	.	>50
CCOC(=O)N1CCN(c2cc(=O)n(C3CCCCC3)c(=O)[nH]2)CC1	-1	i	-23	19*	5	>50
CC(CC(F)(F)F)N1CCC(n2nccc2NC(=O)CCOc2ccccc2)CC1 (stereo not given)	.	i	-3	27*	.	>50
CCOc1ccc2nc(SCC(=O)NCc3ccc4c(c3)OCO4)[nH]c2c1	4	i	-18	30*	2	>50
CC1CCCC(C)N1C(=O)Cn1cc(C#N)c2ccccc21 (stereo not given)	0	i	4	-1	-1	.
CN1CCN(Cc2cc(=O)oc3cc4c(cc23)CCC4)CC1	2	i	4	-1	3	.
CCCCCCCCn1c2c(c(=N)c3ccccc31)CCC2	.	i	-11	-2	.	.
COc1ccc(NC(=O)/C(C#N)=C\c2ccc(N3CCOCC3)o2)cc1	-90	.	4	18*	-17	47*
CC(C)SCC(=O)Nc1ncc2c(n1)-c1ccccc1CC2	18	i	-8	18*	7	3.5*
CCCc1[nH]nc2c1C(c1ccoc1)C(C#N)=C(N)O2 (stereo not given)	-1	i	12	?	-2	.
CCOc1ccc(C)cc1S(=O)(=O)Nc1ccc(Cl)cn1	3	i	10	19*	-2	>50
O=C(Nc1ncc([N+](=O)[O-])s1)c1cccs1	.	i	14	2	.	.
O=C(Nc1cnc2ccccc2c1)c1cccc(-n2cnnn2)c1	-9	i	2	19*	2	>50
Cc1cccc(NC(=O)c2ccoc2C)n1	-4	i	5	0	3	.
COCCn1c(/C=C/c2ccccc2)nc2ccccc21	3	i	11	4	-1	.
CNC(=S)Nc1ccc(C(N)=O)cc1	-6	i	58*	27*	2	>50
COc1ccc(Cl)cc1S(=O)(=O)Nc1noc2ccccc12	.	i	10	16*	.	>50
COc1ccc(CCNC(=O)c2ccccc2NC(=O)C2=C(C)OCCS2)c(OC)c1	.	i	8	-5	.	.
O=C(CCCCCNC(=O)N1CCn2c1nc1ccccc12)N[C@H](Cc1ccccc1)C(=O)O	.	i	2	-1	.	.
O=[N+]([O-])c1ccc(Sc2ccccc2)nc1	0	i	11	8	-1	.
COc1cc(/C=N/NC(N)=S)ccc1OCC(=O)Nc1ccc(C)c(C)c1	-5	i	1	9	-3	.
SMILES	Runt-SMMHC FRET	Rce1 inhib	Platelet DG rel	RanGTP-Imp inh	Runt-CBFb FRET	YIC FRET counter
COc1cccc(-c2cc(C(=O)NC3CC3)c3ccccc3n2)c1	.	i	1	19*	.	>50
CNC(=O)/C(C#N)=C/c1c(N2CCN(c3ccc(OC)cc3)CC2)nc2c(C)cccn2c1=O	.	i	6	8	.	.
COc1ccc(CNC(=O)c2sccc2-c2ccccc2)cc1OC	.	i	3	3	.	.
CC1CN(S(=O)(=O)c2cccc(C(=O)OCc3cc(=O)oc4cc(O)ccc34)c2)CC(C)O1 (stereo not given)	36	i	5	-1	13	.
CC1CC1c1ccc(/C=C(\C#N)C(=O)Nc2ccc(Cl)cc2)o1 (stereo not given)	2	i	4	16*	0	>50
COc1ccc(-c2cc(C)no2)cc1S(=O)(=O)Nc1cccc(CN2CCCC2)c1	.	i	-2	-2	.	.
O=C(c1cccc(Cl)c1)N(Cc1ccco1)C1CCS(=O)(=O)C1 (stereo not given)	.	i	-4	-2	.	.
Cc1ccc(NC(=O)COC(=O)Cc2ccsc2)c(C)c1	0	i	6	19*	0	>50
CC(C)Cc1nn2c(N)c(/C=C3\C=Nc4ccccc43)c(=O)nc2s1	-54	.	-1	25*	-85	>50
CSc1ncccc1C(=O)OCC(=O)c1cc2ccccc2o1	0	i	10	19*	-4	>50
COc1ccc(-c2oc3cccnc3c2C#CCO)cc1	.	i	10	5	.	.
CCOC(=O)/C=C1\SCC(=O)N1CC(=O)c1ccc[nH]1	-3	i	1	21*	.	>50
CCC1(C)COC(C)(CC(=O)NNC(=O)Nc2ccccc2)OC1 (stereo not given)	3	i	-2	?	1	.
N#C/C(=C/c1cn(CC(=O)O)c2ccccc12)C(=O)NCc1ccccc1	4	i	4	23*	4	>50
Cc1ccc2nc(N3CCN(C(=O)c4ccc(F)cc4)CC3)c(C#N)cc2c1	.	i	-5	22*	.	25*
Cc1[nH]nc2c1C(c1ccoc1)C(C#N)=C(N)O2 (stereo not given)	.	i	1	21*	.	>50
CC1(C)Cc2c(sc(N)c2C#N)C(C)(C)N1	17	i	-5	3	8	.
COc1ccc(-n2nc(C(=O)NCC(=O)N3CCCC(C)C3)c3ccccc3c2=O)cc1 (stereo not given)	.	i	-1	5	.	.
COC(=O)C1=CN(Cc2ccc(OC)c(OC)c2)C=C(C(=O)OC)C1c1ccc(O)cc1	.	i	10	?	.	.
CC1CC1c1ccc(/C=C(\C#N)C(=O)Nc2ccccc2Cl)o1 (stereo not given)	-1	i	-3	36*	-5	52*
NC(=O)c1ccccc1NC(=O)c1cccc(C(=O)Nc2ccccc2C(N)=O)n1	.	i	8	-2	.	.
COc1ccc(C(=O)Nc2ccccc2C(N)=O)cc1	-1	.	5	.	-1	.
Cc1ccc(C(=O)Nc2c3c(nn2C(C)(C)C)CS(=O)(=O)C3)cc1[N+](=O)[O-]	.	i	2	-1	.	.
Cc1ccc2nc(N(CCCN(C)C)C(=O)CS(=O)(=O)c3ccccc3)sc2c1	.	i	10	?	.	.
Cc1ccccc1/C=N/Nc1ccnc2cc(Cl)ccc12	-34	i	8	23*	-23	>50
COc1cccc(C(=O)NCCCn2ccnc2)c1	-1	i	10	1	2	.
COc1ccccc1/C=C/c1nc(C#N)c(N(C)C)o1	.	i	0	28*	.	13*
COc1ccccc1NC(=O)c1cc2ccccc2nc1C	1	i	1	23*	0	>50
